# Only some compounds are listed: those with a hit (about 2.1% of all), similar ones and a draw of the others.
# EBI2 antag = EBI2 receptor antagonists, beta-arrestin recruitment, primary screen, cell-based, luminescence, 7a,25-OHC stimulation, uHTS | inhibition, % at 5 µM | 0.81% of 360,000 active | 7a,25-OHC stimulated; in the data active = inhibition above about 38%;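 also: enzyme fragment complementation signal reports receptor beta-arrestin coupling in cells; 0% = agonist plus DMSO wells and 100% = wells without agonist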
# APJ agonist = agonists of human apelin receptor APJ, primary screen, CHO-K1 cells, PathHunter beta-arrestin, luminescence. P35414. 0% DMSO wells, 100% apelin. activation, % at 20 µM. 0.11% of 330,000 active. AID 2520, 2010;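 active = activation more than six SD over the plate average, tested at 20 µM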;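 also: 0% = DMSO alone and 100% = apelin-13 at 10 nM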
#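 Test system – PathHunter CHO-K1 APJ (AGTRL-1) beta-arrestin reporter cells · Input – 1000 cells/well · Compound – single test compound dose, 20 µM final, 1% DMSO · Times – compound stimulation 90 min at 25 °C, detection 60 min · Technique – beta-gal luminescence · Read-out basis – APJ–arrestin association signal · Control set – negative DMSO alone, positive Apelin-13 at 10 nM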
# CXCR6 block = CXCR6 receptor inhibitors, primary screen, cell-based, beta-arrestin, luminescence, CHO-K1 PathHunter, 1536-well; 0.36% of 360,000 active; C-X-C chemokine receptor type 6 (Homo sapiens), O00574; inhibition, % at 20 µM; in the data active = inhibition above about 34%, passing the limit was not always enough;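 also: antagonist mode with CXCL16 agonist at 10 nM final; 0% = 10 nM CXCL16 with DMSO and 100% = unstimulated wells without agonist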
# CCR6 antagonist = CCR6 receptor antagonists, primary screen, cell-based, CHO-K1, luminescence, beta-arrestin, uHTS; C-C chemokine receptor type 6 (Homo sapiens), P51684; CHO-K1 CCR6 PathHunter beta-arrestin, CCL20-stimulated; inhibition, % at 20 µM; 0.49% of 340,000 active; AID 493098, 2011;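 active = compounds whose inhibition of the agonist-driven luminescence signal at 20 µM reaches about 50%, limit read from the data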;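 also: cells stimulated with CCL20 at 14 nM final; plate controls were DMSO with CCL20 for no effect and DMSO without agonist for full effect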
# m5-HT2A agonist = mouse Htr2a agonists via beta-arrestin recruitment, primary screen, cell-based, luminescence; 0.66% of 360,000 active; CHO-K1 mHTR2A beta-arrestin complementation; percent of 30 µM serotonin response; 5-hydroxytryptamine receptor 2A (Mus musculus), P35363; activation, % at 7.6 µM;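 active = activation above a run cutoff, the mean activation of all tested compounds plus 3 SD, cut at about 14% in these data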;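 also: 0% = plate median of compound wells and 100% = 30 µM serotonin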
# Target sequence (P35363 whole entry, looked up): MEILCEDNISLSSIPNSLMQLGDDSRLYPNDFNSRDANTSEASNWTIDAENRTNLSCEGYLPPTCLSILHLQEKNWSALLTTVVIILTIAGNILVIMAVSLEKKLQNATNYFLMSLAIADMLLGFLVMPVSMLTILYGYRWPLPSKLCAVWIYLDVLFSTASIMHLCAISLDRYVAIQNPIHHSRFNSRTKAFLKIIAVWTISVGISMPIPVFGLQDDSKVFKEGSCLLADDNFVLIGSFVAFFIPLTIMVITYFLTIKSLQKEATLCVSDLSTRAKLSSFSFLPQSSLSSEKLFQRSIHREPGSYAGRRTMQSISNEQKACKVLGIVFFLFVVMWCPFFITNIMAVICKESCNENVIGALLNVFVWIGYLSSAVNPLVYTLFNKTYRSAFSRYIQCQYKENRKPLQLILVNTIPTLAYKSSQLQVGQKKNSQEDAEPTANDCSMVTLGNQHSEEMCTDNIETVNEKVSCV
# APJ antagonist = antagonists of human apelin receptor APJ, primary screen, CHO-K1 cells, beta-arrestin complementation, luminescence | inhibition, % at 20 µM | AID 2521, 2010 | 0.32% of 330,000 active;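 active = inhibition above about 40% at 20 µM, limit read from the data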;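 also: cells challenged with 10 nM apelin-13 agonist together with compound; plate controls were apelin-13 plus DMSO wells for no effect and DMSO wells lacking apelin-13 for full effect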
# EBI2 antag conf = EBI2 antagonist hit retest, beta-arrestin, confirmation, cell-based, single concentration, luminescence, 7a,25-OHC stimulation. 29% of 2,400 active. inhibition, % at 5 µM. 7a,25-OHC antagonism. shares compounds with EBI2 antag;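 active = inhibition of at least 50%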
# EBI2 ag = EBI2 agonist activity of antagonist hits, confirmation, counter-screen for EBI2 antagonist project, cell-based, single concentration, agonist mode, luminescence. EBI2-expressing cells, 60 min; 0% vehicle, 100% 7α,25-dihydroxycholesterol control. 2,400 tested, under 10 active. shares compounds with EBI2 antag. activation, % at 5 µM;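 active = activation of at least 50%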
# bGal counter = E. coli beta-galactosidase enzyme inhibition, confirmation, counter-screen for EBI2 antagonist project, biochemical, luminescence, single concentration; shares compounds with EBI2 antag; purified beta-galactosidase, luminescent Galacton Star, 15 min; inhibition, % at 5 µM; 1% of 2,400 active; AID 652176, 2013;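 active = replicate-average signal at least 3 plate SD below neutral wells, shown as high inhibition, flagging enzyme-inhibiting false positives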;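 also: 0% = DMSO wells with enzyme and 100% = wells lacking enzyme; higher means stronger loss of beta-gal luminescence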
# Numbers without * were called inactive; · = not tested or not shown.
SMILES,EBI2 antag,APJ agonist,CXCR6 block,CCR6 antagonist,m5-HT2A agonist,APJ antagonist,EBI2 antag conf,EBI2 ag,bGal counter
CC(=O)Oc1ccc(C(=O)Nc2ccccc2C(=O)Nc2ccc(C(=O)O)cc2)cc1,-6,-2,1,16,-5,7,·,·,·
CCN1CCN(CC(=O)N2N=C(c3cccs3)CC2c2ccc(OC)c(OC)c2)C(=O)C1=O (configuration not stated),-3,-1,2,5,-1,7,·,·,·
CC(C)C[C@@H](CN1CCC[C@@H]1CN1C(=S)NC[C@@H]1Cc1ccccc1)N1C[C@H](Cc2ccc(O)cc2)N(CC2CCCCCC2)C1=S,58*,·,-1,·,-4,·,17,-1,-10
O=C(Nc1cc(C(F)(F)F)ccc1N1CCOCC1)c1ccc2ccccc2n1,44*,-3,1,6,-3,21,31,1,10
O=C(CN1CCN(S(=O)(=O)c2ccccc2)CC1)Nc1ccc(Cl)c(Cl)c1,61*,1,-17,22,-3,2,45,1,-2
O=C(COc1ccc(Cl)cc1)NCCSCc1cccc(Cl)c1,66*,-1,3,21,-10,-1,29,2,6
O=C(NCc1ccccc1F)C1CCCN1S(=O)(=O)c1ccc(Cl)cc1 (configuration not stated),3,2,-5,19,6,12,·,·,·
COc1ccc(C(=O)/C=C/C(=O)N(Cc2ccccc2)C(C(=O)NC2CCCCC2)c2ccncc2)c(O)c1 (configuration not stated),8,-5,13,4,-4,9,·,·,·
COc1cccc(N2CCN(C(=O)c3cc4cc(Cl)ccc4[nH]3)CC2)c1,51*,0,-4,5,-3,-4,41,1,6
CCN(CC)c1ccc(N=C2C(=O)Nc3ccccc32)cc1,-1,-2,25,26,0,6,·,·,·
O=C(O)c1ccccc1C(=O)c1ccc2c(c1)CCC2,-7,-2,3,13,0,-3,·,·,·
O=C(COc1ccccc1)N1CCN(C(=O)c2cccs2)CC1,14,-1,1,-16,7,10,·,·,·
COc1cccc(NC(=S)N2CCN(C)CC2)c1,-10,-1,-10,2,2,3,·,·,·
C=CCOc1ccc(/C=C2\SC(N3CCCCC3)=NC2=O)cc1,57*,-5,-3,14,1,2,43,1,9
COc1ccc(CCC(=O)N2CCN(S(=O)(=O)c3cccc(Cl)c3)CC2)cc1,72*,-4,-2,12,-5,13,47,0,-17
CC(=O)NCC1(O)CCCC(C)C1 (configuration not stated),-2,-2,11,-4,5,-6,·,·,·
O=C(NCc1ccc(Cl)cc1)C1CCN(C(=O)c2ccc(Cl)cc2)CC1,45*,0,7,19,4,-19,26,0,11
